Results on four molecules are retold here after ChEMBL document CHEMBL2390849, “Glycosylation enhances the anti-migratory activities of isomalyngamide A analogs” (Eur J Med Chem, 2013).

The structures appear in SMILES notation. Calls of active or inactive are those of the source. No cut-off for these calls is given here. Some results are limits rather than exact numbers.

In assay [1] the test system is MDA-MB-231. The assay can be described thus: Inhibition of human MDA-MB-231 cell adhesion to fibronectin at 10 to 30 uM after 48 hrs by crystal violet staining-based spectrophotometric analysis relative to control. The class given is functional. In a few lines: (§1)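 Cells pretreated 48 h with compound, trypsinized, and resuspended at 2 × 10^5 cells/mL in DMEM with 0.1% BSA. Added to wells coated overnight at 4 °C with fibronectin or collagen IV ([…] as printed), then blocked with 0.1% BSA. Adhesion 60 min at 37 °C. Adherent cells fixed in 10% formaldehyde and stained with 0.05% crystal violet. Dye extracted, A595 read. Reported as percent of untreated control, triplicate.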

Assay [2] concerns MDA-MB-231. In words: Inhibition of human MDA-MB-231 cell invasion at 20 to 30 uM after 24 hrs by Transwell assay. The class given is functional, cell-based. In a few lines: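 Transwell inserts with 8 µm pores precoated with Matrigel. Cells seeded at 8 × 10^4 cells/mL in serum-free medium with compound or DMSO, 24 h. Lower wells hold 5% FBS-containing medium as chemoattractant. Invaded cells fixed and stained, then counted in three random fields. Run in triplicate, expressed as percent of untreated control.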

For assay [3], the system named is MDA-MB-231. In words: Antimigratory activity against human MDA-MB-231 cells at 25 uM after 24 hrs by scratch wound healing assay. The class given is functional, cell-based. In a few lines:
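Cells grown overnight at 37 °C to a confluent monolayer in duplicate wells, then scratched with a pipette tip. Migration into the wound photographed at 0 and 24 h at 100× magnification.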

Assay [4] concerns MDA-MB-231. The assay can be described thus: Cytotoxicity against human MDA-MB-231 cells at 10 to 30 uM after 48 hrs by MTT assay. The class given is functional, cell-based.
The test system of assay [5] is MDA-MB-231. The assay can be described thus: Effect on RAC1 expression level in human MDA-MB-231 cells at 10 to 30 uM after 24 hrs by Western blotting analysis. The class given is functional, cell-based. In a few lines: (§2)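 Cells treated 24 h with the indicated concentrations. Lysates immunoblotted with antibodies to total FAK, phospho-FAK (Y397), total paxillin and Rac1, with β-actin as internal control. Bands detected by enhanced chemiluminescence.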
On the technique in general: Immunoblotting shows a protein as a band on a membrane.

Assay [6] deals with MDA-MB-231. The assay can be described thus: Effect on paxillin expression level in human MDA-MB-231 cells after 24 hrs by Western blotting analysis. The assay is classed as functional, cell-based. In a few lines:
as §2

In assay [7] the test system is MDA-MB-231. In words: Effect on FAK expression level in human MDA-MB-231 cells at 10 to 30 uM after 24 hrs by Western blotting analysis. The class given is functional, cell-based. In a few lines:
as §2

The target in assay [8] is Focal adhesion kinase 1 (Homo sapiens) (UniProt Q05397). The assay can be described thus: Inhibition of FAK phosphorylation at Tyr397 in human MDA-MB-231 cells after 24 hrs by Western blotting analysis. The assay is classed as cell-based. In a few lines:
as §2

The test system of assay [9] is MDA-MB-231. In words: Inhibition of human MDA-MB-231 cell adhesion to fibronectin at 30 uM after 48 hrs by crystal violet staining-based spectrophotometric analysis relative to control. The class given is functional. Conditions: MDA-MB-231, 48 h. In a few lines: as §1
Assay [10] has as its system MDA-MB-231. The assay can be described thus: Inhibition of human MDA-MB-231 cell adhesion to fibronectin at 20 uM after 48 hrs by crystal violet staining-based spectrophotometric analysis relative to control. Conditions: MDA-MB-231, 48 h. The assay is classed as functional. In a few lines: as §1
For assay [11], the system named is MDA-MB-231. In words: Inhibition of human MDA-MB-231 cell adhesion to fibronectin at 10 uM after 48 hrs by crystal violet staining-based spectrophotometric analysis relative to control. The assay is classed as functional. Conditions: MDA-MB-231, 48 h. In a few lines:
as §1

Assay [12] has as its system MDA-MB-231. In words: Inhibition of human MDA-MB-231 cell adhesion to collagen 4 after 48 hrs by crystal violet staining-based spectrophotometric analysis. The class given is functional. In a few lines:
as §1

In assay [13] the test system is MDA-MB-231. In words: Inhibition of human MDA-MB-231 cell adhesion to fibronectin after 48 hrs by crystal violet staining-based spectrophotometric analysis. The class given is functional. In a few lines: as §1
Assay [14] has as its system MDA-MB-231. In words: Antimigratory activity against human MDA-MB-231 cells after overnight incubation by Boyden chamber assay. The assay is classed as functional, cell-based. In a few lines:
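Boyden chamber (8 µm polycarbonate membrane coated with Matrigel, […] as printed). Cells trypsinized into serum-free medium at 2.5 × 10^5 cells/mL containing test agent, placed in upper chamber. Lower chamber holds medium with 5% FBS as chemoattractant. Overnight at 37 °C. Transmigrated cells fixed in methanol, Giemsa-stained, counted in three random fields. IC50 is the mean of three independent experiments.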

Chain of Focal adhesion kinase 1 (Homo sapiens) (Q05397 2-1052 limits assumed): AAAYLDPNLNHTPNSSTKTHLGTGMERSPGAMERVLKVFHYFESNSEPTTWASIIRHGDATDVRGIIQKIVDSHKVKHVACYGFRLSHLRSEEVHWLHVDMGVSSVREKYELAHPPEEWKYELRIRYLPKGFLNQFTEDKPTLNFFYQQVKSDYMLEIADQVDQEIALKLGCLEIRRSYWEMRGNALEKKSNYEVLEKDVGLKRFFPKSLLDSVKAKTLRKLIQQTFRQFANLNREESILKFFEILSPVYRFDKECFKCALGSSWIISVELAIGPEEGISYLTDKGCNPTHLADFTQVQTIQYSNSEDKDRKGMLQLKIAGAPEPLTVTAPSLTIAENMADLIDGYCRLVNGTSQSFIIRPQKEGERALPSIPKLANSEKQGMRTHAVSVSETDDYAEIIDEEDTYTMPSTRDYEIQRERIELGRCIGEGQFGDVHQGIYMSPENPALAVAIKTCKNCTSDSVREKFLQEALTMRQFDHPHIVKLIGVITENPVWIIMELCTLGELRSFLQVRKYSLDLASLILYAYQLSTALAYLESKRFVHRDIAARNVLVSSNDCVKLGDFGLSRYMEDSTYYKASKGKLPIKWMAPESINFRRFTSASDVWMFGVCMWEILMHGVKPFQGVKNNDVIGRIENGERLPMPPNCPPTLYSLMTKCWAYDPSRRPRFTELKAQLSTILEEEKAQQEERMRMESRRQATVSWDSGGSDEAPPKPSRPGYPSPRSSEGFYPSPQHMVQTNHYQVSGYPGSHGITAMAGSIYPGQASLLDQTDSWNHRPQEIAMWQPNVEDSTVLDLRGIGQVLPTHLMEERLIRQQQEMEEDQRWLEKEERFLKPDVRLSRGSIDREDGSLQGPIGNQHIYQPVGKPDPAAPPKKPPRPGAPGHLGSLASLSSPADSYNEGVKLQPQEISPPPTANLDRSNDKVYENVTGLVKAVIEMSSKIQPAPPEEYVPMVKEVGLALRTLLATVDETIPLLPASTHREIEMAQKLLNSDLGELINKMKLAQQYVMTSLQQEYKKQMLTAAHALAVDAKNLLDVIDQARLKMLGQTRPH

Regarding `CCCCCCCCCCCCCC(=O)NCCNC(=O)C(C)(C)C(=O)NCC(=O)O`, the inhibition result with MDA-MB-231 [1] and in the assay with MDA-MB-231 [2] was “Active” throughout. The result in the assay on MDA-MB-231 [3] was Active. Besides, in the assay on MDA-MB-231 [4], the outcome was inactive.
For the molecule `CCCCCCCCCCCCCC(=O)NCCNC(=O)C(C)(C)C(=O)NCCO[C@@H]1O[C@H](COC(C)=O)[C@H](OC(C)=O)[C@H](OC(C)=O)[C@H]1OC(C)=O`, the outcome with MDA-MB-231 [5], with MDA-MB-231 [7] and with MDA-MB-231 [4] was inactive. The Activity entry in the assay with MDA-MB-231 [6] and in the assay with MDA-MB-231 [14] was “Dose-dependent effect” in each case. In addition, the inhibition entry (in assay [8]; in the assay with MDA-MB-231 [12]; in the assay on MDA-MB-231 [13]) was “Dose-dependent effect” throughout. The same molecule came in with an adhesion % at 30 µM in the assay on MDA-MB-231 [9] of 58%. This molecule also registered an adhesion % at 20 µM in the assay with MDA-MB-231 [10] of 69%. In addition, the adhesion % at 10 µM in the assay with MDA-MB-231 [11] is 79%. For the same molecule, the inhibition entry in the assay on MDA-MB-231 [2] was “Active”. Also, the IC50 in the assay with MDA-MB-231 [14] was 11.8 µM. Further, the result with MDA-MB-231 [3] was Active.
`CCCCCCCCCCCCCC(=O)NCCNC(=O)C(C)(C)C(=O)NCCO[C@@H]1O[C@H](COC(C)=O)[C@@H](O[C@@H]2O[C@H](COC(C)=O)[C@H](OC(C)=O)[C@H](OC(C)=O)[C@H]2OC(C)=O)[C@H](OC(C)=O)[C@H]1OC(C)=O`: the inhibition entry in the assay with MDA-MB-231 [12] and with MDA-MB-231 [13] was “Dose-dependent effect” each time. Besides, in the assay on MDA-MB-231 [2], the inhibition result was “Active”. Besides, the IC50 with MDA-MB-231 [14] was over 50 µM. The result with MDA-MB-231 [3] was Active. For the same molecule, the outcome with MDA-MB-231 [4] was inactive.
As to `CCCCCCCCCCCCCC(=O)NCCNC(=O)C(C)(C)C(=O)NCCO[C@H]1O[C@H](COC(C)=O)[C@@H](OC(C)=O)[C@H](OC(C)=O)[C@@H]1OC(C)=O`, the result in the assay on MDA-MB-231 [5], in the assay with MDA-MB-231 [7] and in the assay with MDA-MB-231 [4] was inactive. The Activity result in the assay on MDA-MB-231 [6] and in the assay on MDA-MB-231 [14] was “Dose-dependent effect” each time. For the same molecule, the inhibition result (in assay [8]; with MDA-MB-231 [12]; in the assay with MDA-MB-231 [13]) was “Dose-dependent effect” each time. Further, in the assay with MDA-MB-231 [2], the inhibition entry is “Active”. Also, it took 11.7 µM to reach half-maximal inhibition in the assay on MDA-MB-231 [14] (IC50). Also, in the assay on MDA-MB-231 [3], the outcome was Active.

By IC50 is commonly meant the point on the concentration scale where inhibition reaches its midpoint. A low value points to greater potency.
